We go through 6 molecules from ChEMBL document CHEMBL4602632, “Synthesis and anti-Mycobacterium tuberculosis activity of imide-β-carboline and carbomethoxy-β-carboline derivatives” (Eur J Med Chem, 2020).

Values after ≈ are worked out from the molar mass of the structure shown.

Common to all, as to type: functional
Assay [1] deals with Mycobacterium tuberculosis. Put plainly: Antimycobacterial activity against Mycobacterium tuberculosis BRF45 harbouring KatG Ser315Thr mutant and wild type InhA assessed as reduction in bacterial growth incubated for 7 days by resazurin dye based assay. The method, boiled down:
(§1)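 REMA broth microdilution: DMSO stocks diluted in 7H9-OADC, standardized inoculum added, final 0.98 to 250 μg/mL; 7 days at 35 °C in normal atmosphere, then 0.01% resazurin and a further 24 h at 35 °C. Read visually. MIC is the lowest concentration preventing the blue-to-pink change. Three independent assays on different days; isoniazid reference, medium, sterility and growth ±2.5% DMSO controls.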
Background: The colour change of resazurin is a common sign of viable cells or microbes.

Assay [2] has as its system Mycobacterium tuberculosis. Put plainly: Antimycobacterial activity against Mycobacterium tuberculosis BRF16 harbouring KatG Ser315Thr mutant and wild type InhA assessed as reduction in bacterial growth incubated for 7 days by resazurin dye based assay. The method, boiled down:
as §1

For assay [3], the system named is Mycobacterium tuberculosis. Briefly: Antimycobacterial activity against Mycobacterium tuberculosis 19 harbouring KatG Ser315Thr mutant and wild type InhA assessed as reduction in bacterial growth incubated for 7 days by resazurin dye based assay. The method, boiled down: as §1
For assay [4], the system named is Mycobacterium tuberculosis. Put plainly: Antimycobacterial activity against Mycobacterium tuberculosis 73A harbouring KatG Ser315Thr mutant and wild type InhA assessed as reduction in bacterial growth incubated for 7 days by resazurin dye based assay. The method, boiled down: as §1
In assay [5] the test system is Mycobacterium tuberculosis. Briefly: Antimycobacterial activity against Mycobacterium tuberculosis 3614 harbouring wild type KatG and InhA Ile21Thr mutant assessed as reduction in bacterial growth incubated for 7 days by resazurin dye based assay. The method, boiled down: as §1
Assay [6] has as its system Mycobacterium tuberculosis. Put plainly: Antimycobacterial activity against Mycobacterium tuberculosis BRF57 harbouring KatG Ser315Thr mutant and wild type InhA assessed as reduction in bacterial growth incubated for 7 days by resazurin dye based assay. The method, boiled down: as §1
The subject of assay [7] is Mycobacterium tuberculosis. Briefly: Antimycobacterial activity against Mycobacterium tuberculosis 91 harbouring KatG Ser315Thr mutant and wild type InhA assessed as reduction in bacterial growth incubated for 7 days by resazurin dye based assay. In short, it runs like this: as §1
Assay [8] relates to Mycobacterium tuberculosis. Briefly: Antimycobacterial activity against Mycobacterium tuberculosis BRF14 harbouring KatG Ser315Thr mutant and wild type InhA assessed as reduction in bacterial growth incubated for 7 days by resazurin dye based assay. The method, boiled down:
as §1

For assay [9], the system named is Mycobacterium tuberculosis. Put plainly: Antimycobacterial activity against Mycobacterium tuberculosis 71A harbouring KatG Ser315Thr mutant and wild type InhA assessed as reduction in bacterial growth incubated for 7 days by resazurin dye based assay. In short, it runs like this:
as §1

Consider `COC(=O)c1cc2c([nH]c3ccccc32)c(-c2ccc(N(C)C)cc2)n1`, for which the MIC in assay [1] stood at 90.54 µM (≈ 31.3 µg/mL); in assay [2], 362.16 µM; in [3] it was 90.55 µM (≈ 31.3 µg/mL); in assay [4], 90.54 µM (≈ 31.3 µg/mL); in assay [5], 90.54 µM (≈ 31.3 µg/mL); in assay [6], 362.16 µM (≈ 125 µg/mL). In addition, the MIC in [7] is 180.36 µM (≈ 62.3 µg/mL); in assay [8], 724.32 µM (≈ 250 µg/mL); in [9], >724.32 µM.
As for `O=C(NN1C(=O)CCC1=O)c1cc2c([nH]c3ccccc32)c(-c2ccc(F)cc2)n1`, the MIC in assay [1] was determined as 77.72 µM (≈ 31.3 µg/mL); in assay [2] it was 62.5 µg/mL; in [3], 155.43 µM (≈ 62.5 µg/mL); in [4], 77.72 µM (≈ 31.3 µg/mL); in assay [5], 155.43 µM (≈ 62.5 µg/mL); in assay [6] it was 310.86 µM (≈ 125 µg/mL). The MIC in assay [7], in assay [8] and in assay [9] was 310.86 µM (≈ 125 µg/mL) throughout.
As for `O=C(NN1C(=O)c2ccccc2C1=O)c1cc2c([nH]c3ccccc32)c(-c2cccc([N+](=O)[O-])c2)n1`, the MIC is 261.99 µM (≈ 125 µg/mL) in assay [1]; 261.99 µM in assay [2]; 261.99 µM (≈ 125 µg/mL) in [3]; 261.99 µM (≈ 125 µg/mL) in assay [4]; 261.99 µM (≈ 125 µg/mL) in assay [5]; >523.99 µM in [6]. For the same molecule, the values for the MIC in [7], in [8] and in assay [9] were >523.99 µM, 523.99 µM (≈ 250 µg/mL) and >523.99 µM, respectively.
As to `O=C(NN1C(=O)c2ccccc2C1=O)c1cc2c([nH]c3ccccc32)c(-c2ccccc2)n1`, the MIC was determined as 144.64 µM (≈ 62.5 µg/mL) in [1]; 289.27 µM in assay [2]; 144.64 µM (≈ 62.5 µg/mL) in assay [3]; 144.64 µM (≈ 62.5 µg/mL) in assay [4]; 144.64 µM (≈ 62.5 µg/mL) in assay [5]; 289.27 µM (≈ 125 µg/mL) in assay [6]. Also, the MIC in assay [7], in assay [8] and in [9] was 289.27 µM (≈ 125 µg/mL) throughout.
On to `O=C(NN1C(=O)c2ccccc2C1=O)c1cc2c([nH]c3ccccc32)c(-c2ccc(F)cc2)n1`, for which the MIC in assay [1] came out at 138.85 µM (≈ 62.5 µg/mL); in [2], 138.85 µM; in assay [3] it was 138.85 µM (≈ 62.5 µg/mL); in assay [4], 138.85 µM (≈ 62.5 µg/mL); in [5] it was 138.85 µM (≈ 62.5 µg/mL); in [6] it was 277.71 µM (≈ 125 µg/mL). The MIC in assay [7] is 277.71 µM (≈ 125 µg/mL); in assay [8], 138.85 µM (≈ 62.5 µg/mL); in assay [9] it was 277.71 µM (≈ 125 µg/mL).
As for `NNC(=O)c1ccncc1` [ISONIAZID], the minimum inhibitory concentration (MIC) was determined as 4 µM (≈ 0.549 µg/mL) in assay [1]; 8 µM in [2]; 2 µM (≈ 0.274 µg/mL) in assay [3]; 4 µM (≈ 0.549 µg/mL) in assay [4]; 4 µM (≈ 0.549 µg/mL) in assay [5]; 4 µM (≈ 0.549 µg/mL) in assay [6]. In addition, the figures for the MIC in [7], in assay [8] and in [9] were 2 µM (≈ 0.274 µg/mL), 8 µM (≈ 1.1 µg/mL) and 4 µM (≈ 0.549 µg/mL), respectively.

The MIC is the smallest concentration in the dilution series that meets the test's criterion for growth inhibition.
